Assay results published in paper PMC5199138 (Cancer chemotherapy and pharmacology, 2016).
“Also recorded” adds a separate entry of the source.

Columns and labels:
[1] = system: patients with advanced solid tumors; test: Phase I trial, daily schedule; assay type: in vivo
[2] = system: patients with advanced solid tumors; test: Phase I trial, weekly schedule; assay type: in vivo
[3] = Plasma and urine pharmacokinetics; assay type: in vivo, human; conditions: for AUC(0-t) / Cmax / AUC(0-inf) / half-life: human, plasma, intravenous
[4] = system: γH2AX; test: γH2AX in hair follicles; assay type: in vivo, human; conditions: 4 patients, daily trial, 4-6 h post-infusion vs pre-infusion; p=0.027, 1-sided
[5] = molecular target: T1, Top1 (Homo sapiens, UniProt P11387); test: Top1 levels in PBMCs; assay type: in vivo
T1 sequence (P11387 1-765): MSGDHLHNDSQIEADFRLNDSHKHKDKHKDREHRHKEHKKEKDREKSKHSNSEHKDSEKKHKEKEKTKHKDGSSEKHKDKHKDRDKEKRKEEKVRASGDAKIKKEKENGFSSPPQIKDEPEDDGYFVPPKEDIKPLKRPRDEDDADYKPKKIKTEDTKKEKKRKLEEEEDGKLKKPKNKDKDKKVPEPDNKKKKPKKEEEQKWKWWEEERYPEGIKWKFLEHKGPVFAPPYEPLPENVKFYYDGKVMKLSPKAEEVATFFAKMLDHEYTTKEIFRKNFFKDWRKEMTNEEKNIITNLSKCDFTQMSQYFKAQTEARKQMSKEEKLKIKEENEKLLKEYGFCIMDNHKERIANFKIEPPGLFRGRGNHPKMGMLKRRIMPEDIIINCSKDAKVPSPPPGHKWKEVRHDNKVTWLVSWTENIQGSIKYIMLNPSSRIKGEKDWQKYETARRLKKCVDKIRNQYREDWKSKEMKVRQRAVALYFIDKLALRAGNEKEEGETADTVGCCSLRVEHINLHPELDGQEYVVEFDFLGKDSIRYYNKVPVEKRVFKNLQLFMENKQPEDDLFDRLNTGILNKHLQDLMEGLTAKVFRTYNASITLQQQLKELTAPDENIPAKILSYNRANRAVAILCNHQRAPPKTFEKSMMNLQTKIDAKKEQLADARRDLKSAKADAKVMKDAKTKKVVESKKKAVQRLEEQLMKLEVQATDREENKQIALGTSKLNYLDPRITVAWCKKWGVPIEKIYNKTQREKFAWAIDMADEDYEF
Procedure, shortened: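 PBMCs collected in the daily trial before dosing and 4 h after infusion start on cycle 1 days 1 and 3. Top1 measured by validated immunofluorescence assay, expressed as pg/10^7 cells. Reportable only if pre-dose Top1 exceeded twice the LLQ; samples also had to pass assay QC. Result given as percent change from baseline per patient.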

[6] = cited from earlier work
[7] = molecular target: T1, Top1; test: Top1 levels in paired tumor biopsies; assay type: in vivo; conditions: of the 8 patients on the daily schedule
Procedure, shortened: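 Daily schedule: tumor biopsies taken at baseline and 2–4 h after infusion start on cycle 1 day 3. Top1 quantified by validated immunofluorescence assay (pg/μg protein). Pre-dose value had to exceed twice the LLQ to allow detection of a 50% reduction. Reported as percent change from baseline for each patient.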

[8] = weekly trial, Total (N=21), all dose levels, SD of geometric mean in parenthesis
[9] = weekly trial, W1, 60 mg/m^2 over 3 h, N=6, SD of geometric mean in parenthesis
[10] = weekly trial, W2, 90 mg/m^2 over 3 h, N=8, SD of geometric mean in parenthesis
[11] = weekly trial, W3, 135 mg/m^2 over 3 h, N=7, SD of geometric mean in parenthesis

In the case of COc1cc2c3c(n(CCCN4CCOCC4)c(=O)c2cc1OC)-c1cc2c(cc1C3=O)OCO2 [indotecan], the “Maximum tolerated dose (MTD)” value ([1]; daily for 5 days in 28-day cycles, iv over 1 h) is reported as 60 mg/m^2/day, the “Objective response (RECIST)” value ([1]; daily schedule, 21 patients) is reported as “No objective responses were observed on either schedule; also recorded: no patient on either schedule had an objective response” and the Principal toxicity ([1]; in vivo) is reported as “myelosuppression”. The “Maximum tolerated dose (MTD)” value ([2]; days 1, 8, 15 in 28-day cycles, iv over 3 h) was 90 mg/m^2, the Principal toxicity ([2]; in vivo) was “myelosuppression” and the “Objective response (RECIST)” value ([2]; weekly schedule, 21 patients) was “No objective responses were observed on either schedule; also recorded: no patient on either schedule had an objective response”. The “Renal excretion 0–24 h” value ([3]; daily trial, D1, 2.5 mg/m^2 over 1 h, N=1) was 0.49% dose, the “Renal excretion 0–24 h” value ([3]; daily trial, D2, 5 mg/m^2 over 1 h, N=3, SD of geometric mean in parenthesis) was 0.48% (0.21%) % dose and the “Renal excretion 0–24 h” value ([3]; daily trial, D3, 10 mg/m^2 over 1 h, N=1) was 0.36% dose. For the same compound, the “Renal excretion 0–24 h” value ([3]; daily trial, D4, 20 mg/m^2 over 1 h, N=1) was 0.26% dose, the “Renal excretion 0–24 h” value ([3]; daily trial, D5a, 60 mg/m^2 over 1 h, N=6, SD of geometric mean in parenthesis) was 0.18% (0.17%) % dose and the “Renal excretion 0–24 h” value ([3]; daily trial, D6, 80 mg/m^2 over 1 h, N=3, SD of geometric mean in parenthesis) was 0.26% (0.03%) % dose. The “Renal excretion 0–24 h” value ([3]; daily trial, Total (N=20), all dose levels, SD of geometric mean in parenthesis) was 0.24% (0.17%) % dose, the “Clearance as share of human hepatic blood flow” value ([3]; hepatic blood flow from ref 15) was “approximately 2%” and the AUC(0-t) ([3]; 2.5 mg/m2, AUC0–24, daily trial, D1, 2.5 mg/m^2 over 1 h, N=1) was 547 ng·h/mL. It also gave a Cmax ([3]; 2.5 mg/m2, Cmax, daily trial, D1, 2.5 mg/m^2 over 1 h, N=1) of 94.3 ng/mL, an AUC(0-t) ([3]; 5 mg/m2, AUC0–24, daily trial, D2, 5 mg/m^2 over 1 h, N=3, SD of geometric mean in parenthesis) of 1450 ng·h/mL and a Cmax ([3]; 5 mg/m2, Cmax, daily trial, D2, 5 mg/m^2 over 1 h, N=3, SD of geometric mean in parenthesis) of 191 ng/mL. It also gave an AUC(0-inf) ([3]; 60 mg/m2) of 56400 ng·h/mL, an AUC(0-t) ([3]; 60 mg/m2, AUC0–24, daily trial, D5a, 60 mg/m^2 over 1 h, N=6, SD of geometric mean in parenthesis) of 12800 ng·h/mL and an AUC(0-t) ([3]; 60 mg/m2, AUC0–24, weekly trial, W1, 60 mg/m^2 over 3 h, N=6, SD of geometric mean in parenthesis) of 13700 ng·h/mL. The Cmax ([3]; 60 mg/m2, Cmax, daily trial, D5a, 60 mg/m^2 over 1 h, N=6, SD of geometric mean in parenthesis) was 1610 ng/mL, the Cmax ([3]; 60 mg/m2, Cmax, weekly trial, W1, 60 mg/m^2 over 3 h, N=6, SD of geometric mean in parenthesis) was 1270 ng/mL and the half-life ([3]; 60 mg/m2, t1/2, weekly trial, W1, 60 mg/m^2 over 3 h, N=6, SD of geometric mean in parenthesis) was 89 h. The AUC(0-t) ([3]; 80 mg/m2, AUC0–24, daily trial, D6, 80 mg/m^2 over 1 h, N=3, SD of geometric mean in parenthesis) was 14700 ng·h/mL, the Cmax ([3]; 80 mg/m2, Cmax, daily trial, D6, 80 mg/m^2 over 1 h, N=3, SD of geometric mean in parenthesis) was 1650 ng/mL and the AUC(0-inf) ([3]; 90 mg/m2) was 88600 ng·h/mL. It also gave an AUC(0-t) ([3]; 90 mg/m2, AUC0–24, weekly trial, W2, 90 mg/m^2 over 3 h, N=8, SD of geometric mean in parenthesis) of 18700 ng·h/mL, a Cmax ([3]; 90 mg/m2, Cmax, weekly trial, W2, 90 mg/m^2 over 3 h, N=8, SD of geometric mean in parenthesis) of 1690 ng/mL and a half-life ([3]; 90 mg/m2, t1/2, weekly trial, W2, 90 mg/m^2 over 3 h, N=8, SD of geometric mean in parenthesis) of 74 h. The AUC(0-inf) ([3]; 135 mg/m2) was 70800 ng·h/mL, the AUC(0-t) ([3]; 135 mg/m2, AUC0–24, weekly trial, W3, 135 mg/m^2 over 3 h, N=7, SD of geometric mean in parenthesis) was 21500 ng·h/mL and the Cmax ([3]; 135 mg/m2, Cmax, weekly trial, W3, 135 mg/m^2 over 3 h, N=7, SD of geometric mean in parenthesis) was 1930 ng/mL. For the same compound, the half-life ([3]; 135 mg/m2, t1/2, weekly trial, W3, 135 mg/m^2 over 3 h, N=7, SD of geometric mean in parenthesis) was 50 h, the “Inter-patient variability, coefficient of variation in drug clearance” value ([3]; in vivo) was 58% and the Clearance ([3]; patients) was 1 L/h/m^2. For the same compound, the CL [3, 8] was 1.27 (0.74) L/h/m^2, the “Renal excretion 0–24 h” value [3, 8] was 0.19% (0.13%) % dose and the Vss [3, 8] was 109 (69) L/m^2. For the same compound, the CL [3, 9] was 1.06 (0.34) L/h/m^2, the “Renal excretion 0–24 h” value [3, 9] was 0.21% (0.08%) % dose and the Vss [3, 9] was 116 (121) L/m^2. For the same compound, the CL [3, 10] was 1.02 (0.73) L/h/m^2, the “Renal excretion 0–24 h” value [3, 10] was 0.15% (0.13%) % dose and the Vss [3, 10] was 99.3 (32.6) L/m^2. The CL [3, 11] was 1.91 (0.73) L/h/m^2, the “Renal excretion 0–24 h” value [3, 11] was 0.22% (0.16%) % dose and the Vss [3, 11] was 114 (39) L/m^2. The “γH2AX formation in hair bulbs” value [4] was “induced significant DNA damage”, the “Effects of treatment on PBMC Top1 levels” value ([5]; DL-D2 through DL-D6, 4 h after start of infusion, cycle 1 days 1 and 3) was “inconclusive” and the “Decrease in PBMC Top1 level” value ([5]; patients #0003 and #0015, post-dose vs baseline) was over 70%. For the same compound, the “Drug in the unbound state (protein binding)” value [6] was “approximately 2%” and the “Number of patients with significant Top1 decreases in post-treatment biopsies” value [7] was 3.
